From ChEMBL document CHEMBL1137132, “The synthesis and SAR of 2-arylsulfanyl-phenyl piperazinyl acetic acids as glyT-1 inhibitors” (Bioorg Med Chem Lett, 2004) come the findings set out here.

Data set [1] deals with T1, Sodium- and chloride-dependent glycine transporter 1 (Homo sapiens, UniProt P48067).
T1 sequence (P48067 whole entry): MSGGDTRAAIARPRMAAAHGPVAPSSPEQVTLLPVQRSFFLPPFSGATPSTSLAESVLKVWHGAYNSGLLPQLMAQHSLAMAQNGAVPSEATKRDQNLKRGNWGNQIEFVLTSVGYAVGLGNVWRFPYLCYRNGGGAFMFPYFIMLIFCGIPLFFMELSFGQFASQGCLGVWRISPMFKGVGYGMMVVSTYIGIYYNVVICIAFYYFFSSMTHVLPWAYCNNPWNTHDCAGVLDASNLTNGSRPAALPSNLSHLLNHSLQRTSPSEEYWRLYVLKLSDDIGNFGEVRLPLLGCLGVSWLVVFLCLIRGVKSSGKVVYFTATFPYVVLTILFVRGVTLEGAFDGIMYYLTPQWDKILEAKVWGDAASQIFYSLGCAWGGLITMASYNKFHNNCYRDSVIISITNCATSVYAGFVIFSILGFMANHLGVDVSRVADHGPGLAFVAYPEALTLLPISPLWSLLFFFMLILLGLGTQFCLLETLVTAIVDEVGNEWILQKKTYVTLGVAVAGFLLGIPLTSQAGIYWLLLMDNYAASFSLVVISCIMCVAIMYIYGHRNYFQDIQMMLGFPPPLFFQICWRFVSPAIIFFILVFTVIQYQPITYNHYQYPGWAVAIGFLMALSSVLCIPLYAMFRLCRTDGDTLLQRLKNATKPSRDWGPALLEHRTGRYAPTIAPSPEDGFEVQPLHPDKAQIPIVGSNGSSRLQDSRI
Put plainly: Inhibition of uptake of [3H]-glycine into cells transfected with human GlyT-1b transporter.

The test system of another data set is Rattus norvegicus. Put plainly: Compound tested for increase in levels of glycine in the ventral hippocampus at a dose of 4.6 mg/kg after 60 min of s.c. administration. The format is functional. The gist of the method: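 In vivo microdialysis in freely moving rats, ventral hippocampus. Compound given subcutaneously. Extracellular glycine measured, with mean basal pre-injection values normalised to 100%; n is the number of animals.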

Data set [2] can be described thus: Plasma clearance in rat. The format is ADME, organism-based.
Data set [3] can be described thus: Half-life in rat. In kind it is ADME. To be noted: in vivo.
Data set [4] can be described thus: Oral bioavailability in rat. In kind it is ADME, organism-based. As to conditions: in vivo. In short, it runs like this:
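Rat pharmacokinetics, oral dosing as a solution.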

One may read the IC50 as the concentration that inhibits the measured activity by half. A low value points to higher potency. On to `COc1ccc(Sc2ccccc2N2CCN(CC(=O)O)CC2C)cc1` (stereo not drawn), for which the IC50 in data set [1] was > 10000 nM.
For the compound `COc1ccc(Sc2ccccc2N2CCN(CC(=O)O)C(C)(C)C2)cc1`, the IC50 in data set [1] amounted to 1500 nM.
As for `CC1CN(c2ccccc2Sc2ccc(Cl)cc2)C(C)CN1CC(=O)O` (stereo not drawn), the IC50 in data set [1] is 360 nM.
Regarding `CC1CN(c2ccccc2Sc2ccc(O)cc2)C(C)CN1CC(=O)O` (stereo not drawn), half-maximal inhibition in data set [1] (IC50) required 3600 nM.
Still for that read-out and setting: as for `CC(=O)Nc1ccc(Sc2ccccc2N2CC(C)N(CC(=O)O)CC2C)cc1` (stereo not drawn), the figure is 22000 nM.
Compound `COc1ccc(Sc2ccc(Cl)cc2N2CCN(CC(=O)O)C(C)C2)cc1` (stereo not drawn) had an IC50 in data set [1] of 290 nM.
In the case of `CC1CN(c2ccccc2Sc2ccc(-c3ccccc3)cc2)C(C)CN1CC(=O)O` (stereo not drawn), in data set [1], the IC50 was > 10000 nM.
On the same count and under the same terms, in the case of `COc1ccc(Sc2ccccc2N2C[C@@H](C)N(CC(=O)O)C[C@@H]2C)cc1` it was 160 nM; in that of `Cc1ccc(Sc2ccccc2N2CC(C)N(CC(=O)O)CC2C)cc1` (stereo not drawn), 550 nM.
Turning to `COc1ccc(Sc2ccc(OC)cc2N2CC(C)N(CC(=O)O)CC2C)cc1` (stereo not drawn), the IC50 in data set [1] was > 50000 nM.
`COc1ccc(Sc2ccccc2N2CC(C)N(CC(=O)O)CC2C)cc1` (stereo not drawn) had a half-maximal inhibitory concentration (IC50) in data set [1] of 580 nM.
On the same count and under the same terms, as for `COc1ccc(Sc2ccccc2N2C[C@H](C)N(CC(=O)O)C[C@H]2C)cc1`, the figure is 53000 nM; as for `COc1ccc(Sc2ccccc2N2C[C@H](C)N(CC(=O)O)C[C@@H]2C)cc1`, 18000 nM.
`CC1CN(c2ccccc2Sc2ccc(F)cc2)C(C)CN1CC(=O)O` (stereo not drawn) showed an IC50 in data set [1] of 1900 nM.
Turning to `COc1ccc(Sc2ccc(Cl)cc2N2CCN(CC(=O)O)[C@@H](C)C2)cc1`, it took 1400 nM to reach half-maximal inhibition in data set [1] (IC50).
`COc1ccc(Sc2ccc(OC)cc2N2CCN(CC(=O)O)C(C)C2)cc1` (stereo not drawn) came in with a half-maximal inhibitory concentration (IC50) in data set [1] of 4600 nM.
The same measure, in the same setting: in the case of `COc1ccc(Sc2ccc(Cl)cc2N2CC(C)N(CC(=O)O)CC2C)cc1` (stereo not drawn) it was 1700 nM; in that of `COc1ccc(Sc2ccccc2N2CCN(CC(=O)O)CC2)cc1`, > 10000 nM.
The same measure, in the same setting: in the case of `CN(CC[C@@H](Oc1ccc(C(F)(F)F)cc1)c1ccccc1)CC(=O)O` it was 320 nM; in that of `COc1ccc(Sc2ccc(C)cc2N2CCN(CC(=O)O)C(C)C2)cc1` (stereo not drawn), 1600 nM; in that of `COc1ccc(Sc2ccccc2N2C[C@@H](C)N(CC(=O)O)C[C@H]2C)cc1`, 16000 nM.
For orientation: clearance means the volume of plasma or blood freed of the substance per unit of time. The low end stands for inefficient removal, the high end for efficient removal. A word on the half-life: it is the time needed for the level to fall by half in the phase considered. A low value points to rapid decline. Broadly, the bioavailability is dose-corrected exposure relative to a reference, in per cent. For `COc1ccc(Sc2ccc(Cl)cc2N2CCN(CC(=O)O)[C@H](C)C2)cc1`, the Increase in the data set on Rattus norvegicus is recorded as 140%. In addition, the clearance in data set [2] is 6.67 mL/min/kg. Further, the half-life in data set [3] is 4 h. In data set [4], this compound registered a bioavailability of 100%. In addition, the IC50 in data set [1] came to 150 nM.
In data set [1], `CC1CN(c2ccccc2Sc2ccccc2)C(C)CN1CC(=O)O` (stereo not drawn) gave an IC50 of 2900 nM.
Regarding `COc1ccc(Sc2ccccc2N2CCN(CC(=O)O)C(C)C2)cc1` (stereo not drawn), in data set [1], 1700 nM corresponded to half-maximal inhibition (IC50).
